{"source": "ChEMBL document CHEMBL2176968", "about": "“Identification of less lipophilic riminophenazine derivatives for the treatment of drug-resistant tuberculosis” (J Med Chem, 2012)", "key": {"[1]": {"system": "Mycobacterium tuberculosis", "experiment": "Antitubercular activity against multi-drug resistant Mycobacterium tuberculosis isolate 040 infected in BALB/c mouse assessed as reduction in lung bacterial load at 20 mg/kg, po qd administered 5 days per week during acute phase of infection measured after 20 days relative to untreated control", "type": "functional", "how_it_was_run": "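Infection was by aerosol, depositing 50-100 bacilli per lung. Dosing began on day 10 and ran to day 30, 5 days per week, with compound in 0.5% CMC by gavage. Groups had 5-6 treated mice and 7-10 CMC-treated controls. The day after the last dose, lung homogenates were plated on supplemented 7H11 agar in duplicate for 2-3 weeks at 37°C. Results are log10 CFU per lung; means were compared by Student's t test.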"}, "[2]": {"system": "Mus musculus", "experiment": "Toxicity in BALB/c mouse infected with multi-drug resistant Mycobacterium tuberculosis isolate 040 assessed as skin discoloration at 20 mg/kg, po qd administered 5 days per week during acute phase of infection measured after 20 days", "type": "organism-based", "set-up": "dose 20 mg/kg, route oral", "settings": "in vivo, 480 h", "how_it_was_run": "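Mice were infected by aerosol and then dosed by gavage at 20 mg/kg in 0.5% CMC, 5 days per week, from day 10 to day 30. During treatment, discoloration of ears, internal organs and fat tissue was scored visually and ranked by color intensity.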"}}}
{"smiles": "COc1ncccc1Nc1cc2nc3ccccc3n(-c3ccc(F)cc3)c-2c/c1=N\\C(C)C", "values": [{"measurement": "log10cfu", "setting": "[1]", "result": 3.91}, {"measurement": "Activity", "setting": "[2]", "result": "Toxic"}]}
{"smiles": "COC1CCC(/N=c2\\cc3n(-c4ccc(Cl)cc4)c4ccccc4nc-3cc2Nc2ccc(C)nc2)CC1", "note": "(centres undefined)", "values": [{"measurement": "log10cfu", "setting": "[1]", "result": 3.25}, {"measurement": "Activity", "setting": "[2]", "result": "Non-toxic"}]}
{"smiles": "COc1ncccc1Nc1cc2nc3ccccc3n(-c3ccc(Cl)cc3)c-2c/c1=N\\C1CCC(OC)CC1", "note": "(centres undefined)", "values": [{"measurement": "log10cfu", "setting": "[1]", "result": 4.04}, {"measurement": "Activity", "setting": "[2]", "result": "Non-toxic"}]}
{"smiles": "COc1ncccc1Nc1cc2nc3ccccc3n(-c3ccc(Cl)cc3)c-2c/c1=N\\C1CCOCC1", "values": [{"measurement": "log10cfu", "setting": "[1]", "result": 4.81}, {"measurement": "Activity", "setting": "[2]", "result": "Non-toxic"}]}
{"smiles": "CC(C)/N=c1\\cc2n(-c3ccc(Cl)cc3)c3ccccc3nc-2cc1Nc1ccc(Cl)cc1", "note": "[CLOFAZIMINE]", "values": [{"measurement": "log10cfu", "setting": "[1]", "result": 3.54}, {"measurement": "Activity", "setting": "[2]", "result": "Toxic"}]}
{"smiles": "COc1ncccc1Nc1cc2nc3ccccc3n(-c3ccc(F)cc3)c-2c/c1=N\\C1CCC(OC)CC1", "note": "(centres undefined)", "values": [{"measurement": "log10cfu", "setting": "[1]", "result": 4.35}, {"measurement": "Activity", "setting": "[2]", "result": "Toxic"}]}
{"smiles": "COc1ncccc1Nc1cc2nc3ccccc3n(-c3ccc(OC(F)(F)F)cc3)c-2c/c1=N\\C1CCC(OC)CC1", "note": "(centres undefined)", "values": [{"measurement": "log10cfu", "setting": "[1]", "result": 4.67}, {"measurement": "Activity", "setting": "[2]", "result": "Non-toxic"}]}
